The target in experiment [1] is Delta-type opioid receptor (Homo sapiens) (UniProt P41143). In words: Displacement of [3H]DADLE from human recombinant delta opioid receptor expressed in Chem-1 (RBL) cells at 100 nM incubated for 60 mins by radiometric scintillation analysis. The class given is cell-based. In outline: (§1)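 δ receptor: membranes of human recombinant Chem-1 (RBL) cells with [3H]DADLE 0.5 nM. Nonspecific binding defined with 10 μM naltrexone. Incubated 60 min at room temperature. Test concentrations 0.1 and 10 μM. Bound ligand collected by rapid vacuum filtration on glass fiber filters, followed by ice-cold buffer rinses. Read-out is percent displacement.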
Sequence of Delta-type opioid receptor (Homo sapiens) (P41143 whole entry): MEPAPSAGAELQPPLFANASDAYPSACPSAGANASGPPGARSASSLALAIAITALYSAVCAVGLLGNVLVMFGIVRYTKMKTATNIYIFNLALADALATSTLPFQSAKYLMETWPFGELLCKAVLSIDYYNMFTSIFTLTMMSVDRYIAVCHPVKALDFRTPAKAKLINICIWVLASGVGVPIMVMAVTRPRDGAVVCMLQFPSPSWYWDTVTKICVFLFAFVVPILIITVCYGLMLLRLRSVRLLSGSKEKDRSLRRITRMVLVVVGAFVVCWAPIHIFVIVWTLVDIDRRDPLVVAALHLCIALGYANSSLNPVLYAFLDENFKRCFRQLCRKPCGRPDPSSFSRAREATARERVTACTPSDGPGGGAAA
For orientation: In a radioligand displacement assay an active substance lowers the binding of a labelled ligand.

The target in experiment [2] is Kappa-type opioid receptor (Homo sapiens) (UniProt P41145). In words: Displacement of [3H]U69593 from human recombinant kappa opioid receptor expressed in Chem-1 (RBL) cells at 10000 nM incubated for 60 mins by radiometric scintillation analysis. The class given is cell-based. An outline of the steps: (§2)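 κ receptor: human recombinant RBL cell membranes with [3H]U69,593 0.5 nM. Nonspecific binding defined with 10 μM naloxone. Incubated 60 min at room temperature. Screened at 0.1 and 10 μM. Bound fraction separated by vacuum filtration on glass fiber filters with ice-cold buffer washes. Read-out is percent displacement.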
Sequence of Kappa-type opioid receptor (Homo sapiens) (P41145 whole entry): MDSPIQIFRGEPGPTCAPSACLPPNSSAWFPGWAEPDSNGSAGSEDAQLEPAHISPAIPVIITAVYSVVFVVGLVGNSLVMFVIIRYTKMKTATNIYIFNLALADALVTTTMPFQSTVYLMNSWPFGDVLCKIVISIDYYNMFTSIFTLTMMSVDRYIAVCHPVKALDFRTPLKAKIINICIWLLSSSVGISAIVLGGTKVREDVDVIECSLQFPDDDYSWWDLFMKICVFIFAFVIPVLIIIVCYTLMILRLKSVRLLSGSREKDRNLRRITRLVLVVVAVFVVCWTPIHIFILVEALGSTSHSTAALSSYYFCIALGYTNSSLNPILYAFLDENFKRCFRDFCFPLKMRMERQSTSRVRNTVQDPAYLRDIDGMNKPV

Experiment [3] deals with T1, Mu-type opioid receptor (Homo sapiens, UniProt P35372). In words: Displacement of [3H]DAMGO from human recombinant mu opioid receptor expressed in HEK293 cells at 10000 nM incubated for 120 mins by radiometric scintillation analysis. The class given is cell-based. An outline of the steps: (§3)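 Nonspecific binding defined with 10 μM naloxone. Incubation 120 min at room temperature. Compounds at 0.1 and 10 μM. Rapid vacuum filtration through presoaked glass fiber filters, rinsed with ice-cold buffer. Read-out is percent displacement.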
T1 sequence (P35372 whole entry): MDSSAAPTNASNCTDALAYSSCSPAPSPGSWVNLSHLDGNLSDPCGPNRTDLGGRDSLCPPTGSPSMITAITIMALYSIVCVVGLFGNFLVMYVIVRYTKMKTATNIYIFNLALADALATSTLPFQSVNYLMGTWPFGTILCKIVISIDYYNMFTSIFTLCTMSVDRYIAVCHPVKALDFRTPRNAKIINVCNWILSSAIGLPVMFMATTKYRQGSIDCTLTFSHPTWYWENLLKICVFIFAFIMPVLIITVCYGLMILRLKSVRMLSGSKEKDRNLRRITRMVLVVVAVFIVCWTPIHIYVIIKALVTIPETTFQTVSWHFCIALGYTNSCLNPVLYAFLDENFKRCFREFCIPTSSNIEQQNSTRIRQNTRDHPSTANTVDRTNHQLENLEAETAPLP

Experiment [4] deals with T1, Mu-type opioid receptor. Kind of experiment: biochemical. The class given is cell-based, HEK293.
Experiment [5] addresses T1, Mu-type opioid receptor. Kind of experiment: Displacement of [3H]DAMGO from human recombinant mu opioid receptor expressed in HEK293 cells at 100 nM incubated for 120 mins by radiometric scintillation analysis. The class given is cell-based. In outline:
as §3

For experiment [6], the target named is Delta-type opioid receptor (Homo sapiens) (UniProt P41143). Kind of experiment: Displacement of [3H]DADLE from human recombinant delta opioid receptor expressed in Chem-1 (RBL) cells at 10000 nM incubated for 60 mins by radiometric scintillation analysis. The class given is cell-based. In outline:
as §1

For experiment [7], the target named is Kappa-type opioid receptor (Homo sapiens) (UniProt P41145). In words: Displacement of [3H]U69593 from human recombinant kappa opioid receptor expressed in Chem-1 (RBL) cells at 100 nM incubated for 60 mins by radiometric scintillation analysis. The class given is cell-based. In outline:
as §2

Experiment [8] concerns Rattus norvegicus. Kind of experiment: Antinociceptive activity in iv dosed Sprague-Dawley rat assessed as hot plate latency compound administered as cumulative dose at 5 mins intervals in presence of naltrexone by Hot-plate test. The class given is functional, organism-based. In outline: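 Adult female and male Sprague-Dawley rats (10 weeks, n = 6, three per sex) with right external jugular vein catheter. Vehicle 5% Tween 80 + 5% propylene glycol in sterile water, 1.0 mL/kg i.v. After baseline, vehicle then ascending cumulative doses every 5 min, then naltrexone 0.1 mg/kg i.v. Plate at 52 °C, 60 s cutoff. Latency converted to %MPE; ED50 (95% CI) by linear regression.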
Background: Hot-plate and tail-flick tests time the reaction to a heat stimulus.

Experiment [9] deals with Rattus norvegicus. Kind of experiment: Antinociceptive activity in iv dosed Sprague-Dawley rat assessed as hot plate latency compound administered as cumulative dose at 5 mins intervals by Hot-plate test. The class given is functional. In outline:
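Adult female and male Sprague-Dawley rats (10 weeks, n = 6, three per sex) with right external jugular vein catheter. Vehicle 5% Tween 80 + 5% propylene glycol in sterile water, 1.0 mL/kg i.v. After baseline, vehicle then ascending cumulative doses every 5 min, then naltrexone 0.1 mg/kg i.v. Plate at 52 °C, 60 s cutoff.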

Each structure is given as a SMILES string. The source made the active and inactive calls.

By Ki is commonly meant the equilibrium dissociation constant of an inhibitor or competing ligand from its target. By ED50 is commonly meant the dose that gives a 50% effect, or the effect in half of the subjects.

On to `CC[C@@H]1CN2CC[C@]3(C(=O)Nc4cccc(OC)c43)[C@@H]2C[C@@H]1/C(=C\OC)C(=O)OC`, for which the Activity in experiment [1] worked out at 10.4%; in experiment [2], 23%; at Mu-type opioid receptor [3], 66.5%; at Mu-type opioid receptor [5], 7.3%; in experiment [6], 87.1%; in [7] it was 5%. This molecule gave an inhibition constant Ki at Mu-type opioid receptor [4] of 1720 nM.

In the case of `CC[C@@H]1CN2CC[C@]3(C(=O)Nc4ccccc43)[C@@H]2C[C@@H]1/C(=C\OC)C(=O)OC` [CORYNOXINE B], the Activity in [1] was -4.4%; in experiment [2], 51.8%; on Mu-type opioid receptor [3], 94.4%; on Mu-type opioid receptor [5], 45.4%; in [6], 65.5%; in [7], 4.5%. Moreover, the affinity at Mu-type opioid receptor [4], expressed as Ki, was 110 nM.

As for `O=C1CC[C@@]2(O)[C@H]3Cc4ccc(O)c5c4[C@@]2(CCN3CC2CC2)[C@H]1O5`, in the experiment with Rattus norvegicus [8], the outcome was inactive.

On to `CC[C@@H]1C[N+]2([O-])CCc3c([nH]c4cccc(OC)c34)[C@H]2C[C@@H]1/C(=C\OC)C(=O)OC` (stereo partly drawn), for which the Activity worked out at 5.1% in experiment [1]; 80.9% in [2]; 84.6% on Mu-type opioid receptor [3]; 10.5% at Mu-type opioid receptor [5]; 53.5% in [6]; 6.6% in experiment [7]. In addition, on Mu-type opioid receptor [4], the Ki amounted to 553 nM.

Molecule `C=C[C@H]1CN2CCc3c([nH]c4cccc(OC)c34)[C@@H]2C[C@@H]1/C(=C\OC)C(=O)OC` yielded a Ki at Mu-type opioid receptor [4] of 410 nM.

Take `CC[C@@H]1CN2CC[C@@]3(C(=O)Nc4cccc(O)c43)[C@H]2C[C@@H]1/C(=C\OC)C(=O)OC`: the Activity in experiment [1] was 0%; in experiment [2], 37.3%; at Mu-type opioid receptor [3], 83.3%; on Mu-type opioid receptor [5], 13.1%; in experiment [6], 27.1%; in experiment [7], 0.1%. The same molecule registered a Ki on Mu-type opioid receptor [4] of 789 nM.

For the molecule `CC[C@@H]1CN2CC[C@@]3(C(=O)Nc4ccccc43)[C@@H]2C[C@@H]1/C(=C\OC)C(=O)OC` [CORYNOXINE], the Activity in experiment [1] was -3.9%; in [2], 75.3%; at Mu-type opioid receptor [3], 97.8%; on Mu-type opioid receptor [5], 80.1%; in experiment [6], 73.8%; in [7] it was 3.8%. The ED50 in the experiment on Rattus norvegicus [9] was found to be 6.75 mg/kg. Besides, the Ki at Mu-type opioid receptor [4] amounted to 16.4 nM.

The values above are taken from ChEMBL document CHEMBL4808166, “Exploring the Chemistry of Alkaloids from Malaysian Mitragyna speciosa (Kratom) and the Role of Oxindoles on Human Opioid Receptors” (J Nat Prod, 2021).
